Experimental data as given in ChEMBL document CHEMBL1152975, “Design and synthesis of orally bioavailable serum and glucocorticoid-regulated kinase 1 (SGK1) inhibitors” (Bioorg Med Chem Lett, 2009).

Assays:
[1] = biological target: T1, Serine/threonine-protein kinase Sgk1 (Homo sapiens, UniProt O00141); experiment: Inhibition of SGK1 by fluorescence polarization assay
T1 sequence (O00141 whole entry): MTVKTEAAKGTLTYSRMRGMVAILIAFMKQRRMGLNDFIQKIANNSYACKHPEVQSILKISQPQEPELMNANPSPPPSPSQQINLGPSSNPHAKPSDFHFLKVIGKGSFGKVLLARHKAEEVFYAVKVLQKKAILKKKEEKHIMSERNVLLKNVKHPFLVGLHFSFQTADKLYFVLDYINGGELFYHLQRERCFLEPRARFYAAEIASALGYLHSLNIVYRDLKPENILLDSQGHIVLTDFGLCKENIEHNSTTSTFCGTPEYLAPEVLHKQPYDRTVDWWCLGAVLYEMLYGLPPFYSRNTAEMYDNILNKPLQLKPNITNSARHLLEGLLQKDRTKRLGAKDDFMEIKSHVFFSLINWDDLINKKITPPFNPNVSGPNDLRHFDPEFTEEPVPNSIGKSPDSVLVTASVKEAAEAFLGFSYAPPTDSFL

[2] = biological target: T1, Serine/threonine-protein kinase Sgk1; experiment: Inhibition of SGK1-mediated epithelial sodium channel activity in human M-1 cells assessed as short circuit current by whole cell electrophysiological transepithelial experiment; type: cell-based
[3] = AUC (0 to t) in po dosed rat by discrete study; type: ADME, organism-based; conditions: plasma
Method in brief: (§1)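 Each compound was dosed on its own (discrete study) to rats, iv and orally. Clearance, Vdss and terminal half-life come from the iv arm; oral AUC0–t and dose-normalized AUC0–t come from the oral arm.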

[4] = Terminal half life in iv dosed rat by discrete study; type: ADME, organism-based; conditions: in vivo, read-out: beta t1/2; method in brief: as §1
[5] = test system: Rattus norvegicus; experiment: Dose normalized AUC (0 to t) in po dosed rat by discrete study; type: ADME, organism-based; conditions: in vivo; method in brief: as §1
[6] = Plasma clearance in rat by discrete study; type: ADME, organism-based; method in brief: as §1
[7] = Volume of distribution at steady state in rat by discrete study; type: ADME, organism-based; conditions: in vivo, read-out: Vdss; method in brief: as §1
[8] = Terminal half life in iv dosed rat by cassette dosing; type: ADME, organism-based; conditions: in vivo, read-out: beta t1/2
Method in brief: (§2)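 Rats were given a cassette of four compounds as one mixture, dosed iv and orally. Clearance, Vdss and terminal half-life come from the iv arm; oral AUC0–t and dose-normalized AUC0–t come from the oral arm.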

[9] = Volume of distribution at steady state in rat by cassette dosing; type: ADME, organism-based; conditions: in vivo, read-out: Vdss; method in brief: as §2
[10] = AUC (0 to t) in po dosed rat by cassette dosing; type: ADME, organism-based; conditions: plasma; method in brief: as §2
[11] = test system: Rattus norvegicus; experiment: Dose normalized AUC (0 to t) in po dosed rat by cassette dosing; type: ADME, organism-based; conditions: in vivo; method in brief: as §2
[12] = Plasma clearance in rat by cassette dosing; type: ADME, organism-based; method in brief: as §2
[13] = Dissociation constant, pKa of the compound; type: physicochemical

SMILES	IC50 [1] [nM]	IC50 [2] [nM]	half-life [8] [h]	Vd [9] [L/kg]	AUC(0-t) [10] [ng·h/mL]	AUC [11] [ng·h/mL/mg/kg]	clearance [12] [mL/min/kg]	further results
CC(C)(C(=O)O)c1ccc(-c2c[nH]c3ncc(-c4ccccc4)cc23)cc1	50	1460						
O=C(O)Cc1ccc(-c2c[nH]c3ncc(-c4ccc5ccccc5c4)cc23)cc1		880						AUC(0-t) [3]: 467 ng·h/mL; half-life [4]: 4.22 h; AUC [5]: 225 ng·h/mL/mg/kg; clearance [6]: 21.3 mL/min/kg; Vd [7]: 1.3 L/kg
CCc1cc(-c2c[nH]c3ncc(-c4ccccc4)cc23)ccc1C(=O)O	20	710	1.62	0.43	1500	600	9.4	
O=C(O)c1ccc(-c2c[nH]c3ncc(-c4ccccc4)cc23)cc1		1300						AUC(0-t) [3]: 392 ng·h/mL; half-life [4]: 9.4 h; AUC [5]: 154 ng·h/mL/mg/kg; clearance [6]: 64.4 mL/min/kg; pKa [13]: 4.2; Vd [7]: 8.8 L/kg
NCc1ccc(-c2c[nH]c3ncc(-c4ccccc4)cc23)cc1	400							
CC(C(=O)O)c1ccc(-c2c[nH]c3ncc(-c4ccc5ccccc5c4)cc23)cc1 (centres undefined)	125							
CC(=O)c1ccc(-c2c[nH]c3ncc(-c4ccccc4)cc23)cc1	5000							
CC(C)(C(=O)O)c1ccc(-c2c[nH]c3ncc(-c4ccc5ccccc5c4)cc23)cc1	63	870	4.4	0.67	4170	2100	4.32	
CC(C)(C(=O)O)c1ccc(-c2c[nH]c3ncc(-c4cccc(C#N)c4)cc23)cc1	40	2000	8.13	2.5	1910	905	6.56	
CC(C)Cc1cc(-c2c[nH]c3ncc(-c4ccccc4)cc23)ccc1C(=O)O	5	580	1.17	0.62	373	176	21.9	
c1ccc(-c2cnc3[nH]cc(-c4ccc(-c5nnn[nH]5)cc4)c3c2)cc1	160							pKa [13]: 4.9
COC(=O)c1ccc(-c2c[nH]c3ncc(-c4ccccc4)cc23)cc1	3160							
O=C(O)c1ccc(-c2c[nH]c3ncc(-c4ccccc4)cc23)cc1C1CCCC1 [GSK-650394]			1.58	0.77	313	134	25.7	
